Test results published in ChEMBL document CHEMBL2440012, “Design, synthesis and anticonvulsant properties of new N-Mannich bases derived from 3-phenylpyrrolidine-2,5-diones” (Bioorg Med Chem, 2013).
Active and inactive are the calls of the source. The calls are words filed in the database; no cut-off is given here.

Key:
Mus musculus [1] = experiment: Neurotoxicity in albino CF1 mouse assessed as minimum motor impairment at 300 mg/kg, ip measured after 4 hrs by rotorod test; type: toxicity, organism-based; design: dose 300 mg/kg, route intraperitoneal; conditions: in vivo
Method in brief: (§1)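 Male CF-1 mice given ip suspension in 0.5% methylcellulose/water at 30, 100 and 300 mg/kg; MES, scPTZ (pentylenetetrazole 85 mg/kg sc, CD97 dose for clonic seizures ≥5 s) and rotarod (inability to hold balance 1 min in each of three trials) assessed at 0.5 and 4 h; value is minimum dose active in half or more animals.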

Mus musculus [2] = experiment: Neurotoxicity in ip dosed albino CF1 mouse assessed as minimum motor impairment in half or more animals measured after 0.5 hrs by rotorod test; type: toxicity, organism-based; conditions: in vivo; method in brief: as §1
Mus musculus [3] = experiment: Anticonvulsant activity in albino CF1 mouse assessed as protection against subcutaneous pentylenetetrazole-induced convulsion at 300 mg/kg, ip measured after 4 hrs; type: functional, organism-based; design: dose 300 mg/kg; method in brief: as §1
Mus musculus [4] = experiment: Anticonvulsant activity in albino CF1 mouse assessed as protection against subcutaneous pentylenetetrazole-induced convulsion at 300 mg/kg, ip measured after 0.5 hrs; type: functional, organism-based; design: dose 300 mg/kg; method in brief: as §1
Mus musculus [5] = experiment: Anticonvulsant activity in ip dosed albino CF1 mouse assessed as protection against maximal electroshock-induced seizures in half or more animals measured after 4 hrs; type: functional; conditions: read-out: MED; method in brief: as §1
Mus musculus [6] = experiment: Anticonvulsant activity in albino CF1 mouse assessed as protection against maximal electroshock-induced seizures at 300 mg/kg, ip measured after 0.5 hr; type: functional, organism-based; design: dose 300 mg/kg; method in brief: as §1
Mus musculus [7] = experiment: Neurotoxicity in ip dosed albino CF1 mouse assessed as minimum motor impairment in half or more animals measured after 4 hrs by rotorod test; type: toxicity, organism-based; conditions: in vivo; method in brief: as §1
Mus musculus [8] = experiment: Anticonvulsant activity in ip dosed albino CF1 mouse assessed as protection against maximal electroshock-induced seizures in half or more animals measured after 0.5 hr; type: functional; conditions: read-out: MED; method in brief: as §1
Mus musculus [9] = experiment: Neurotoxicity in albino CF1 mouse assessed as minimum motor impairment at 300 mg/kg, ip measured after 0.5 hr by rotorod test; type: toxicity, organism-based; design: dose 300 mg/kg, route intraperitoneal; conditions: in vivo; method in brief: as §1
Rattus norvegicus [10] = experiment: Anticonvulsant activity in albino Sprague-Dawley rat assessed as protection against maximal electroshock-induced seizures at 30 mg/kg, po measured after 4 hrs; type: functional
Method in brief: (§2)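 Male Sprague-Dawley rats, four per group, dosed p.o. at 30 mg/kg in 0.5% methylcellulose/water suspension; MES test at 0.25, 0.5, 1, 2 and 4 h, motor impairment examined in parallel; number of rats out of four protected.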

Rattus norvegicus [11] = experiment: Anticonvulsant activity in albino Sprague-Dawley rat assessed as protection against maximal electroshock-induced seizures at 30 mg/kg, po measured after 2 hrs; type: functional; method in brief: as §2
Rattus norvegicus [12] = experiment: Anticonvulsant activity in albino Sprague-Dawley rat assessed as protection against maximal electroshock-induced seizures at 30 mg/kg, po measured after 1 hr; type: functional; method in brief: as §2
Rattus norvegicus [13] = experiment: Anticonvulsant activity in albino Sprague-Dawley rat assessed as protection against maximal electroshock-induced seizures at 30 mg/kg, po measured after 0.5 hr; type: functional; method in brief: as §2
Rattus norvegicus [14] = experiment: Anticonvulsant activity in albino Sprague-Dawley rat assessed as protection against maximal electroshock-induced seizures at 30 mg/kg, po measured after 0.25 hr; type: functional; method in brief: as §2
Mus musculus [15] = experiment: Anticonvulsant activity in albino CF1 mouse assessed as assessed as protection against 6 Hz psychomotor seizure at 100 mg/kg, ip after 4 hrs by minimal clonic seizure test; type: functional; conditions: route intraperitoneal
Method in brief: (§3)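 Male CF-1 mice, groups of four, dosed ip in 0.5% methylcellulose/water suspension, then challenged by 6-Hz corneal stimulation at 32 mA (0.2 ms pulses, 3 s, constant current) at 0.25, 0.5, 1, 2 or 4 h; count of mice out of four protected from stunned posture/clonic seizure.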

Mus musculus [16] = experiment: Anticonvulsant activity in albino CF1 mouse assessed as assessed as protection against 6 Hz psychomotor seizure at 100 mg/kg, ip after 2 hrs by minimal clonic seizure test; type: functional; conditions: route intraperitoneal; method in brief: as §3
Mus musculus [17] = experiment: Anticonvulsant activity in albino CF1 mouse assessed as assessed as protection against 6 Hz psychomotor seizure at 100 mg/kg, ip after 1 hr by minimal clonic seizure test; type: functional; conditions: route intraperitoneal; method in brief: as §3
Mus musculus [18] = experiment: Anticonvulsant activity in albino CF1 mouse assessed as assessed as protection against 6 Hz psychomotor seizure at 100 mg/kg, ip after 0.25 hr by minimal clonic seizure test; type: functional; conditions: route intraperitoneal; method in brief: as §3
Mus musculus [19] = experiment: Anticonvulsant activity in albino CF1 mouse assessed as assessed as protection against 6 Hz psychomotor seizure at 100 mg/kg, ip after 0.5 hr by minimal clonic seizure test; type: functional; conditions: route intraperitoneal; method in brief: as §3
Mus musculus [20] = experiment: Anticonvulsant activity in albino CF1 mouse assessed as protection against maximal electroshock-induced seizures at 300 mg/kg, ip measured after 4 hrs; type: functional, organism-based; design: dose 300 mg/kg; method in brief: as §1

| SMILES | Activity (Mus musculus [1]) | MED (Mus musculus [2]) [mg/kg] | Activity (Mus musculus [3]) | Activity (Mus musculus [4]) | minimal effective dose (Mus musculus [5]) [mg/kg] | Activity (Mus musculus [6]) | Activity (Mus musculus [9]) | Activity (Mus musculus [20]) | other results |
| --- | --- | --- | --- | --- | --- | --- | --- | --- | --- |
| O=C1CC(c2cccc(Cl)c2)C(=O)N1CN1CCN(c2ccccc2F)CC1 (racemic) | Non-toxic | 300 | inactive | inactive | 100 | inactive |  |  |  |
| O=C1CC(c2cccc(Cl)c2)C(=O)N1CN1CCN(c2cccc(C(F)(F)F)c2)CC1 (racemic) |  | 300 | inactive | inactive | 100 |  |  |  | MED (Mus musculus [7]): 300 mg/kg; minimal effective dose (Mus musculus [8]): 100 mg/kg |
| O=C1CC(c2ccc(Cl)cc2)C(=O)N1CN1CCOCC1 (racemic) | Non-toxic |  | inactive | inactive | 300 |  | Non-toxic |  | minimal effective dose (Mus musculus [8]): 100 mg/kg |
| O=C1CC(c2ccccc2Cl)C(=O)N1CN1CCN(c2cccc(C(F)(F)F)c2)CC1 (racemic) | Non-toxic |  | inactive | inactive | 100 | inactive | Non-toxic |  |  |
| O=C1CC(c2ccc(Cl)cc2)C(=O)N1CN1CCN(C2CCCCC2)CC1 (racemic) | Non-toxic |  | inactive | inactive | 100 | inactive | Non-toxic |  |  |
| O=C1CC(c2cccc(Cl)c2)C(=O)N1CN1CCOCC1 (racemic) | Non-toxic | 300 | inactive | inactive | 100 |  |  |  | Activity (Rattus norvegicus [10]): 50%; Activity (Rattus norvegicus [11]): 50%; Activity (Rattus norvegicus [12]): 50%; Activity (Rattus norvegicus [13]): 50%; Activity (Rattus norvegicus [14]): inactive; minimal effective dose (Mus musculus [8]): 100 mg/kg |
| O=C1CC(c2ccc(Cl)cc2)C(=O)N1CN1CCC(Cc2ccccc2)CC1 (racemic) | Non-toxic |  | inactive | inactive | 100 | inactive | Non-toxic |  | Activity (Mus musculus [15]): 25%; Activity (Mus musculus [16]): 75%; Activity (Mus musculus [17]): 0%; Activity (Mus musculus [18]): 0%; Activity (Mus musculus [19]): 0% |
| O=C1CC(c2ccc(Cl)cc2)C(=O)N1CN1CCN(c2cccc(Cl)c2)CC1 (racemic) |  | 300 | inactive | inactive | 100 | inactive |  |  | MED (Mus musculus [7]): 300 mg/kg |
| Cc1cccc(N2CCN(CN3C(=O)CC(c4cccc(Cl)c4)C3=O)CC2)c1 (racemic) | Non-toxic | 100 | inactive | inactive | 30 | inactive |  |  |  |
| O=C1CC(c2cccc(Cl)c2)C(=O)N1CN1CCC(Cc2ccccc2)CC1 (racemic) | Non-toxic |  | inactive | inactive | 100 |  | Non-toxic |  | Activity (Rattus norvegicus [10]): inactive; Activity (Rattus norvegicus [11]): 50%; Activity (Rattus norvegicus [12]): 25%; Activity (Rattus norvegicus [13]): inactive; Activity (Rattus norvegicus [14]): 50%; minimal effective dose (Mus musculus [8]): 300 mg/kg |
| O=C1CC(c2cccc(Cl)c2)C(=O)N1CN1CCN(c2cccc(Cl)c2)CC1 (racemic) | Non-toxic |  | inactive | inactive |  | inactive | Non-toxic | inactive |  |
| O=C1CC(c2ccccc2Cl)C(=O)N1CN1CCN(c2ccc(Cl)cc2)CC1 (racemic) | Non-toxic |  | inactive | inactive | 300 | inactive | Non-toxic |  |  |
| O=C1CC(c2ccccc2Cl)C(=O)N1CN1CCN(c2ccccc2Cl)CC1 (racemic) | Non-toxic |  | inactive | inactive |  | inactive | Non-toxic | inactive |  |
| O=C1CC(c2cccc(Cl)c2)C(=O)N1CN1CCN(c2ccc(Cl)cc2)CC1 (racemic) | Non-toxic |  | inactive | inactive | 100 |  | Non-toxic |  | minimal effective dose (Mus musculus [8]): 300 mg/kg |
| O=C1CC(c2ccc(Cl)cc2)C(=O)N1CN1CCN(c2ccccc2Cl)CC1 (racemic) |  | 300 | inactive | inactive |  | inactive |  | inactive | MED (Mus musculus [7]): 300 mg/kg |
| O=C1CC(c2ccccc2Cl)C(=O)N1CN1CCN(c2cccc(Cl)c2)CC1 (racemic) |  | 100 | inactive | inactive | 100 | inactive |  |  | MED (Mus musculus [7]): 300 mg/kg |
| O=C1CC(c2ccc(Cl)cc2)C(=O)N1CN1CCN(c2cccc(C(F)(F)F)c2)CC1 (racemic) | Non-toxic | 300 | inactive | inactive | 100 | inactive |  |  |  |
| O=C1CC(c2cccc(Cl)c2)C(=O)N1CN1CCN(C2CCCCC2)CC1 (racemic) | Non-toxic |  | inactive | inactive | 300 |  | Non-toxic |  | minimal effective dose (Mus musculus [8]): 300 mg/kg |
| O=C1CC(c2ccc(Cl)cc2)C(=O)N1CN1CCN(c2ccc(Cl)cc2)CC1 (racemic) | Non-toxic |  | inactive | inactive |  | inactive | Non-toxic | inactive |  |
| O=C1CC(c2ccc(Cl)cc2)C(=O)N1CN1CCN(c2ncccn2)CC1 (racemic) | Non-toxic | 300 | inactive | inactive |  | inactive |  | inactive |  |
| O=C1CC(c2ccccc2)C(=O)N1CN1CCN(C2CCCCC2)CC1 (racemic) | Non-toxic |  | inactive | inactive |  | inactive | Non-toxic | inactive |  |
| O=C1CC(c2cccc(Cl)c2)C(=O)N1CN1CCN(c2ncccn2)CC1 (racemic) | Non-toxic |  | inactive | inactive | 100 | inactive | Non-toxic |  | Activity (Rattus norvegicus [10]): inactive; Activity (Rattus norvegicus [11]): inactive; Activity (Rattus norvegicus [12]): inactive; Activity (Rattus norvegicus [13]): inactive; Activity (Rattus norvegicus [14]): inactive |
| O=C1CC(c2ccccc2Cl)C(=O)N1CN1CCN(C2CCCCC2)CC1 (racemic) | Non-toxic |  | inactive | inactive | 100 | inactive | Non-toxic |  |  |
| O=C1CC(c2cccc(Cl)c2)C(=O)N1CN1CCN(c2ccccc2Cl)CC1 (racemic) | Non-toxic |  | inactive | inactive |  | inactive | Non-toxic | inactive |  |
| COc1ccccc1N1CCN(CN2C(=O)CC(c3cccc(Cl)c3)C2=O)CC1 (racemic) |  | 300 | inactive | inactive |  | inactive |  | inactive | MED (Mus musculus [7]): 300 mg/kg |
